# Data reported in ChEMBL document CHEMBL5058577, “EUbOPEN Chemogenomics Library 2 (Multiplex)” (2022).
# Tested on: U2OS
# Assay: Multiplex assay against U2OS
# Assay type: toxicity, cell-based
# Conditions: human
# Summary of the method: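 Per cents of healthy-nucleus cells form the tubulin, mitochondrial-mass and membrane-permeability phenotype values. Live cells were stained at seeding with Hoechst33342, BioTracker Green Microtubule Cytoskeleton Dye, MitoTracker Red and Annexin V Alexa Fluor 680. After compound addition they were imaged on a CQ1 microscope at 37°C and 5% CO2, and CellPathfinder machine-learning gating split them into Hoechst high-intensity objects or normal cells, normal cells into healthy, pyknosed or fragmented nuclei, and pyknosed cells into mitotic or apoptotic.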
# [1] = 12 h, 1 µM, compound concentration 1 uM, replicate 1
# [2] = 12 h, 1 µM, compound concentration 1 uM, replicate 2
# [3] = 12 h, 10 µM, compound concentration 10 uM, replicate 1
# [4] = 12 h, 10 µM, compound concentration 10 uM, replicate 2
# [5] = 24 h, 1 µM, compound concentration 1 uM, replicate 1
# [6] = 24 h, 1 µM, compound concentration 1 uM, replicate 2
# [7] = 24 h, 10 µM, compound concentration 10 uM, replicate 1
# [8] = 24 h, 10 µM, compound concentration 10 uM, replicate 2
# [9] = 48 h, 1 µM, compound concentration 1 uM, replicate 1
# [10] = 48 h, 1 µM, compound concentration 1 uM, replicate 2
# [11] = 48 h, 10 µM, compound concentration 10 uM, replicate 1
# [12] = 48 h, 10 µM, compound concentration 10 uM, replicate 2
structure (smiles),measurement,setting,value
CC(C)(C)c1ccc(CSc2cnn(C(C)(C)C)c(=O)c2Cl)cc1 [PYRIDABEN],Population Apoptotic (%),[1],79%
same,Population Fragmented Nuclei (%),[1],28%
same,Population Healthy Nuclei (%),[1],61%
same,Population Hoechst High Intensity Objects (%),[1],3%
same,Population Membrane Permeable-Phenotype (%),[1],3%
same,Population Mitochondria Different-Phenotype (%),[1],1%
same,Population Mitotic Cells (%),[1],20%
same,Population Normal (%),[1],97%
same,Population Pyknosed Nuclei (%),[1],9%
same,Population Tubulin-Different-Phenotype (%),[1],2%
same,Total Cell Count,[1],267
same,Population Apoptotic (%),[2],63%
same,Population Fragmented Nuclei (%),[2],11%
same,Population Healthy Nuclei (%),[2],81%
same,Population Hoechst High Intensity Objects (%),[2],0%
same,Population Membrane Permeable-Phenotype (%),[2],4%
same,Population Mitotic Cells (%),[2],36%
same,Population Normal (%),[2],99%
same,Population Pyknosed Nuclei (%),[2],7%
same,Population Tubulin-Different-Phenotype (%),[2],3%
same,Total Cell Count,[2],152
same,Population Apoptotic (%),[3],83%
same,Population Fragmented Nuclei (%),[3],28%
same,Population Healthy Nuclei (%),[3],57%
same,Population Hoechst High Intensity Objects (%),[3],1%
same,Population Membrane Permeable-Phenotype (%),[3],5%
same,Population Mitochondria Different-Phenotype (%),[3],5%
same,Population Mitotic Cells (%),[3],16%
same,Population Normal (%),[3],98%
same,Population Pyknosed Nuclei (%),[3],14%
same,Population Tubulin-Different-Phenotype (%),[3],3%
same,Total Cell Count,[3],209
same,Population Apoptotic (%),[4],87%
same,Population Fragmented Nuclei (%),[4],15%
same,Population Healthy Nuclei (%),[4],73%
same,Population Hoechst High Intensity Objects (%),[4],0%
same,Population Mitochondria Different-Phenotype (%),[4],2%
same,Population Mitotic Cells (%),[4],12%
same,Population Normal (%),[4],100%
same,Population Pyknosed Nuclei (%),[4],11%
same,Population Tubulin-Different-Phenotype (%),[4],2%
same,Total Cell Count,[4],141
same,Population Apoptotic (%),[5],83%
same,Population Fragmented Nuclei (%),[5],28%
same,Population Healthy Nuclei (%),[5],58%
same,Population Hoechst High Intensity Objects (%),[5],1%
same,Population Membrane Permeable-Phenotype (%),[5],4%
same,Population Mitochondria Different-Phenotype (%),[5],1%
same,Population Mitotic Cells (%),[5],16%
same,Population Normal (%),[5],98%
same,Population Pyknosed Nuclei (%),[5],13%
same,Population Tubulin-Different-Phenotype (%),[5],1%
same,Total Cell Count,[5],286
same,Population Apoptotic (%),[6],100%
same,Population Fragmented Nuclei (%),[6],19%
same,Population Healthy Nuclei (%),[6],75%
same,Population Hoechst High Intensity Objects (%),[6],2%
same,Population Membrane Permeable-Phenotype (%),[6],3%
same,Population Mitotic Cells (%),[6],0%
same,Population Normal (%),[6],97%
same,Population Pyknosed Nuclei (%),[6],5%
same,Total Cell Count,[6],186
same,Population Apoptotic (%),[7],80%
same,Population Fragmented Nuclei (%),[7],22%
same,Population Healthy Nuclei (%),[7],61%
same,Population Hoechst High Intensity Objects (%),[7],2%
same,Population Membrane Permeable-Phenotype (%),[7],8%
same,Population Mitochondria Different-Phenotype (%),[7],3%
same,Population Mitotic Cells (%),[7],19%
same,Population Normal (%),[7],97%
same,Population Pyknosed Nuclei (%),[7],15%
same,Population Tubulin-Different-Phenotype (%),[7],6%
same,Total Cell Count,[7],234
same,Population Fragmented Nuclei (%),[8],19%
same,Population Healthy Nuclei (%),[8],68%
same,Population Hoechst High Intensity Objects (%),[8],1%
same,Population Membrane Permeable-Phenotype (%),[8],6%
same,Population Mitochondria Different-Phenotype (%),[8],1%
same,Population Mitotic Cells (%),[8],20%
same,Population Normal (%),[8],98%
same,Population Pyknosed Nuclei (%),[8],12%
same,Population Tubulin-Different-Phenotype (%),[8],2%
same,Total Cell Count,[8],167
same,Population Apoptotic (%),[9],76%
same,Population Fragmented Nuclei (%),[9],26%
same,Population Healthy Nuclei (%),[9],63%
same,Population Hoechst High Intensity Objects (%),[9],3%
same,Population Membrane Permeable-Phenotype (%),[9],6%
same,Population Mitochondria Different-Phenotype (%),[9],3%
same,Population Mitotic Cells (%),[9],23%
same,Population Normal (%),[9],96%
same,Population Pyknosed Nuclei (%),[9],9%
same,Population Tubulin-Different-Phenotype (%),[9],3%
same,Total Cell Count,[9],361
same,Population Apoptotic (%),[10],84%
same,Population Fragmented Nuclei (%),[10],19%
same,Population Healthy Nuclei (%),[10],70%
same,Population Hoechst High Intensity Objects (%),[10],6%
same,Population Membrane Permeable-Phenotype (%),[10],5%
same,Population Mitotic Cells (%),[10],15%
same,Population Normal (%),[10],93%
same,Population Tubulin-Different-Phenotype (%),[10],2%
same,Total Cell Count,[10],212
same,Population Apoptotic (%),[11],90%
same,Population Fragmented Nuclei (%),[11],20%
same,Population Healthy Nuclei (%),[11],64%
same,Population Hoechst High Intensity Objects (%),[11],4%
same,Population Membrane Permeable-Phenotype (%),[11],9%
same,Population Mitochondria Different-Phenotype (%),[11],4%
same,Population Mitotic Cells (%),[11],10%
same,Population Normal (%),[11],95%
same,Population Pyknosed Nuclei (%),[11],14%
same,Population Tubulin-Different-Phenotype (%),[11],6%
same,Total Cell Count,[11],280
same,Population Apoptotic (%),[12],95%
same,Population Fragmented Nuclei (%),[12],16%
same,Population Healthy Nuclei (%),[12],70%
same,Population Hoechst High Intensity Objects (%),[12],3%
same,Population Membrane Permeable-Phenotype (%),[12],5%
same,Population Mitochondria Different-Phenotype (%),[12],6%
same,Population Mitotic Cells (%),[12],4%
same,Population Normal (%),[12],96%
same,Population Pyknosed Nuclei (%),[12],13%
same,Population Tubulin-Different-Phenotype (%),[12],4%
same,Total Cell Count,[12],191
